A word on the IC50: it is the concentration needed to halve the response being measured. Low readings indicate inhibition by little substance, high ones a need for much substance.

This note sets out measurements from ChEMBL document CHEMBL1147133, “Identification of anthranilic acid derivatives as a novel class of allosteric inhibitors of hepatitis C NS5B polymerase” (J Med Chem, 2007).

Assay [1] relates to Hepatitis C virus. Nature of the assay: Inhibition of HCV 1b BK NS5B delta21 RNA polymerase expressed in Escherichia coli. Also on record: species or system Hepatitis C virus subtype 1b.
Assay [2] has as its system Hepatitis C virus. Briefly: Antiviral activity in Huh7 cells containing HCV 1b BB7 replicon. The class given is functional, organism-based, Hepacivirus hominis. Particulars: genotype 1b, Huh-7. The essentials:
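Huh7 cells carrying the genotype 1b BB7 replicon were exposed to increasing compound concentrations for 3 days in DMEM with 2% FCS and no G418. HCV, ribosomal and GAPDH mRNA levels were measured by quantitative TaqMan RT-PCR. Values are averages of at least three determinations.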
For orientation: A replicon is a self-replicating genome or part of one, used to study replication in cells.

Assay [3] in a line: Cytotoxicity against Huh7 cells by MTS assay. It is filed as cell-based. Particulars: Homo sapiens, Huh-7.
The nature of assay [4]: Inhibition of human DNA polymerase beta. The essentials: (§1)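 The enzyme was incubated with compound in buffer containing four dNTPs spiked with [α-33P]TTP, with dNTPs and templates at their respective Km levels. Templates were poly(dA)-oligo(dT)12 for HIV RT, activated calf thymus DNA for CT pol α and human pol α/β, and singly primed M13 DNA for human pol γ. Reactions ran 1-2 h at 37 °C, and filtered product was counted. Values are averages of at least three determinations.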

A short description of assay [5]: Inhibition of human DNA polymerase gamma. The essentials:
as §1

A short description of assay [6]: Inhibition of calf thymus DNA polymerase alpha. On the set-up: species or system Bos taurus. The essentials:
as §1

The nature of assay [7]: Inhibition of HIV reverse transcriptase. Also on record: species or system Human immunodeficiency virus. In short, it runs like this: as §1
Assay [8] is described as follows: Inhibition of RNA polymerase 2. Also on record: species or system Homo sapiens.
Assay [9] in a line: Inhibition of human DNA polymerase alpha. The essentials: as §1

On to `O=C(COc1ccc(Cl)cc1)Nc1cccc(C(=O)O)c1`, for which the IC50 in the assay with Hepatitis C virus [1] is above 33 µM.
`CC(=O)c1cc(F)c(C)cc1NCC(=O)Nc1ccccc1C(=O)O` registered an IC50 in the assay on Hepatitis C virus [1] of 7.47 µM.
In the case of `N#Cc1ccc(OCC(=O)Nc2ccccc2C(=O)O)cc1`, in the assay with Hepatitis C virus [1], the IC50 worked out at 5.1 µM.
For the compound `O=C(COc1cc(F)c(F)cc1F)Nc1ccccc1C(=O)O`, the IC50 in the assay on Hepatitis C virus [2] was above 11 µM; with Hepatitis C virus [1], 1.27 µM; in assay [3] it was above 115 µM.
In the assay with Hepatitis C virus [1], `COC(=O)c1ccccc1NC(=O)COc1ccc(Cl)cc1` yielded an IC50 above 31 µM.
`Cc1cc(OCC(=O)Nc2ccccc2C(=O)O)c(Br)cc1Cl`: the values for the IC50 (with Hepatitis C virus [2]; in the assay with Hepatitis C virus [1]; in [3]) were above 11 µM, 0.11 µM and above 115 µM, respectively.
For `O=C(CNc1ccc(Cl)c(Cl)c1)Nc1ccccc1C(=O)O` the same measures were 13 µM, 0.2 µM and 47 µM.
As to `O=C(COc1ccc(Cl)cc1Cl)Nc1ccccc1C(=O)O`, the figures for the IC50 (in the assay on Hepatitis C virus [2]; in the assay on Hepatitis C virus [1]; in [3]) were above 11 µM, 0.45 µM and above 115 µM, respectively.
Consider `CC(=O)c1cc(F)c(Cl)cc1NCC(=O)Nc1ccccc1C(=O)O`, for which the IC50 is above 137 µM in [4]; above 27 µM in assay [5]; 2 µM with Hepatitis C virus [2]; above 137 µM in [3]; above 137 µM in [6]; above 137 µM in assay [7]. The IC50 in assay [8] and in [9] was above 137 µM each time.
With `CC(=O)c1cc(Br)c(Cl)cc1NCC(=O)Nc1ccccc1C(=O)O`, the figures for the IC50 (in the assay on Hepatitis C virus [2]; in the assay with Hepatitis C virus [1]; in assay [3]) were 30 µM, 0.022 µM and above 117 µM, respectively.
`C[C@H](Oc1ccc(Cl)cc1)C(=O)Nc1ccccc1C(=O)O`: it took 0.76 µM to reach half-maximal inhibition in the assay with Hepatitis C virus [1] (IC50).
Same read-out and setting: next, `O=C(COc1ccc(Br)cc1)Nc1ccccc1C(=O)O`: 3.23 µM; `CCC(=O)c1cc(Cl)ccc1NCC(=O)Nc1ccccc1C(=O)O`: 3.36 µM.
In the case of `CC(=O)c1cc(C)c(C)cc1NCC(=O)Nc1ccccc1C(=O)O`, the IC50 in the assay on Hepatitis C virus [2] is 32 µM; in the assay with Hepatitis C virus [1] it was 0.21 µM; in [3], above 147 µM.
Taken in the same sequence, the figures for `CCc1cc(NCC(=O)Nc2ccccc2C(=O)O)c(C(C)=O)cc1Cl` were 5 µM, 0.032 µM and 44 µM.
Taken in the same sequence, the figures for `CC(=O)c1cc(C)c(Cl)cc1NCC(=O)Nc1ccccc1C(=O)O` were 30 µM, 1.05 µM and above 139 µM.
For `CC(=O)c1ccc(Cl)cc1OCC(=O)Nc1ccccc1C(=O)O` the same measures were above 11 µM, 0.86 µM and above 115 µM.
On to `CC(=O)c1cc(F)c(Br)cc1NCC(=O)Nc1ccccc1C(=O)O`, for which the IC50 was above 122 µM in assay [4]; above 24 µM in assay [5]; 2 µM with Hepatitis C virus [2]; 0.01 µM in the assay with Hepatitis C virus [1]; above 122 µM in [3]; above 122 µM in [6]. Further, the IC50 in assay [7], in [8] and in assay [9] was above 122 µM in each case.
The compound `CC(C)(Oc1ccc(Cl)cc1)C(=O)Nc1ccccc1C(=O)O` showed an IC50 in the assay with Hepatitis C virus [1] above 30 µM.
As for `CC(=O)c1cc(Cl)c(Cl)cc1NCC(=O)Nc1ccccc1C(=O)O`, the IC50 in the assay with Hepatitis C virus [2] is 10 µM; in the assay with Hepatitis C virus [1], 0.03 µM; in [3], 123 µM.
On to `CC(=O)c1cc(F)c(Cl)cc1OCC(=O)Nc1ccccc1C(=O)O`, for which the IC50 is above 11 µM with Hepatitis C virus [2], 0.23 µM with Hepatitis C virus [1] and above 115 µM in assay [3].
With `CC(=O)c1cc(Cl)c(C)cc1OCC(=O)Nc1ccccc1C(=O)O`, the IC50 in the assay on Hepatitis C virus [2] is above 11 µM; with Hepatitis C virus [1], 0.14 µM; in assay [3], above 115 µM.
In turn, `O=C(CNc1cccc(Br)c1)Nc1ccccc1C(=O)O` yielded an IC50 in the assay with Hepatitis C virus [1] of 0.87 µM.
Take `O=C(COc1cc(Cl)c(Cl)cc1Cl)Nc1ccccc1C(=O)O`: the IC50 was above 11 µM with Hepatitis C virus [2], 0.03 µM in the assay on Hepatitis C virus [1] and above 115 µM in assay [3].
In the case of `CN(CC(=O)Nc1ccccc1C(=O)O)c1ccc(Cl)c(Cl)c1`, the IC50 in the assay with Hepatitis C virus [2] turned out to be 14 µM; in the assay on Hepatitis C virus [1], 0.17 µM; in assay [3], 47 µM.
Taken in the same sequence, the figures for `O=C(CNc1ccc(F)c(Cl)c1)Nc1ccccc1C(=O)O` were 40 µM, 0.21 µM and 155 µM.
For `COc1ccc(OCC(=O)Nc2ccccc2C(=O)O)cc1`, in the assay with Hepatitis C virus [1], the IC50 came to 35 µM.
As for `CC(=O)c1cc(C)ccc1OCC(=O)Nc1ccccc1C(=O)O`, the IC50 is above 11 µM in the assay with Hepatitis C virus [2], 2.8 µM in the assay with Hepatitis C virus [1] and above 115 µM in [3].
The compound `O=C(COc1cccc(Br)c1)Nc1ccccc1C(=O)O` displayed an IC50 in the assay with Hepatitis C virus [1] of 1.14 µM.
Turning to `CC(=O)c1cc(Cl)c(F)cc1NCC(=O)Nc1ccccc1C(=O)O`, the IC50 in the assay with Hepatitis C virus [2] is 17 µM; with Hepatitis C virus [1] it was 0.18 µM; in assay [3], above 137 µM.
In the case of `O=C(COc1ccccc1)Nc1ccccc1C(=O)O`, in the assay with Hepatitis C virus [1], the IC50 is above 37 µM.
Turning to `CC(=O)c1cc(Cl)c(C)cc1NCC(=O)Nc1ccccc1C(=O)O`, the IC50 in the assay on Hepatitis C virus [2] is 3.1 µM; in the assay on Hepatitis C virus [1], 0.08 µM; in assay [3], above 139 µM.
For `COc1cc(Cl)ccc1OCC(=O)Nc1ccccc1C(=O)O` the same measures were above 11 µM, 0.57 µM and above 115 µM.
`O=C(COc1ccc(F)cc1)Nc1ccccc1C(=O)O` had an IC50 in the assay with Hepatitis C virus [1] of 5.2 µM.
Take `CC(=O)c1cc(Cl)c(F)cc1OCC(=O)Nc1ccccc1C(=O)O`: the IC50 in the assay on Hepatitis C virus [2] was above 11 µM; with Hepatitis C virus [1], 0.11 µM; in [3] it was above 115 µM.
Taken in the same sequence, the figures for `CC(=O)c1cc(F)ccc1OCC(=O)Nc1ccccc1C(=O)O` were above 11 µM, 1.5 µM and above 115 µM.
For `Cc1cc(Cl)ccc1OCC(=O)Nc1ccccc1C(=O)O` the same measures were above 11 µM, 0.57 µM and above 115 µM.
`O=C(CSc1ccc(Cl)cc1)Nc1ccccc1C(=O)O` yielded an IC50 with Hepatitis C virus [1] of 4.4 µM.
Regarding `CC(=O)c1cc(Cl)ccc1OCC(=O)Nc1ccccc1C(=O)O`, the IC50 with Hepatitis C virus [2] is above 11 µM; in the assay on Hepatitis C virus [1] it was 0.53 µM; in assay [3], above 115 µM.
Turning to `C[C@@H](Oc1ccc(Cl)cc1)C(=O)Nc1ccccc1C(=O)O`, the IC50 with Hepatitis C virus [1] was 50 µM.
The same measure, in the same setting: next, `O=C(COc1ccc(Cl)cc1)Nc1ccc(C(=O)O)cc1`: above 28 µM.
`CC(=O)c1cc(Cl)ccc1NCC(=O)Nc1ccccc1C(=O)O`: the IC50 was 12 µM in the assay with Hepatitis C virus [2], 0.23 µM with Hepatitis C virus [1] and above 144 µM in assay [3].
For `CC(=O)c1cc(Br)ccc1NCC(=O)Nc1ccccc1C(=O)O` the same measures were 43 µM, 0.11 µM and above 128 µM.
